Experimental data reported in ChEMBL document CHEMBL4765243, “Discovery of Novel Bromophenol-Thiosemicarbazone Hybrids as Potent Selective Inhibitors of Poly(ADP-ribose) Polymerase-1 (PARP-1) for Use in Cancer” (J Med Chem, 2019).
Activity calls are given as the source filed them. The calls are words filed in the database; no cut-off is given here.

Experiments:
SK-OV-3 [1] = assay: Antiproliferative activity against human SK-OV-3 cells assessed as cell growth inhibition incubated for 48 hrs by MTT assay; type: functional, cell-based; conditions: SK-OV-3, 48 h
Procedure, shortened: (§1)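 Cells seeded in 96-well plates and exposed to compounds for 48 h; viability read by MTT. Each experiment repeated three times. SK-OV-3 grown in McCOY's 5A, Bel-7402 and HL-7702 in RPMI-1640, HepG2 in DMEM, Caco-2 in MEM.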

HepG2 = assay: Antiproliferative activity against human HepG2 cells assessed as cell growth inhibition incubated for 48 hrs by MTT assay; type: functional, cell-based; conditions: HepG2, 48 h; procedure, shortened: as §1
[2] = molecular target: T1, Poly [ADP-ribose] polymerase 1 (Homo sapiens, UniProt P09874); assay: Inhibition of PARP-1 in human SKOV3 cells assessed as decrease in MCM4 protein expression level at 2.5 to 10 uM incubated for 48 hrs by western blot analysis; type: cell-based; conditions: SK-OV-3, dose 2.5-10 µM
Procedure, shortened: (§2)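 SK-OV-3 cells were grown in McCOY's 5A, seeded in 6-well plates and treated for 48 h. Lysate proteins were separated by 8-15 % SDS-PAGE and transferred to PVDF membranes. Membranes were blocked in 5 % nonfat milk, probed with primary antibody overnight at 4 °C and with HRP secondary antibody for 1 h at room temperature, then detected by enhanced chemiluminescence. Images are representative of 3 independent experiments.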

[3] = molecular target: T1, Poly [ADP-ribose] polymerase 1; assay: Inhibition of PARP-1 in human SKOV3 cells assessed as decrease in MCM7 protein expression level at 2.5 to 10 uM incubated for 48 hrs by western blot analysis; type: cell-based; conditions: SK-OV-3, dose 2.5-10 µM; procedure, shortened: as §2
[4] = molecular target: T1, Poly [ADP-ribose] polymerase 1; assay: Inhibition of PARP-1 in human SKOV3 cells assessed as increase in gammaH2AX expression level at 2.5 to 10 uM incubated for incubated for 48 hrs by western blot analysis; type: cell-based; conditions: SK-OV-3, dose 2.5-10 µM; procedure, shortened: as §2
SK-OV-3 [5] = assay: Induction of apoptosis in human SKOV3 cells at 2.5 to 10 uM incubated for 48 hrs by annexin V-FITC/PI based flow cytometric analysis; type: functional, cell-based; conditions: dose 2.5-10 µM
Procedure, shortened: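 SK-OV-3 cells treated 48 h, then harvested, stained with Annexin V/PI and analysed by flow cytometry.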

SK-OV-3 [6] = assay: Induction of apoptosis in human SKOV3 cells assessed as increase in caspase-3 expression at 2.5 to 10 uM incubated for 48 hrs by western blot analysis; type: functional, cell-based; conditions: dose 2.5-10 µM
SK-OV-3 [7] = assay: Induction of ROS generation in human SKOV3 cells assessed as fold increase in ROS level at 2.5 uM incubated for 48 hrs by DCFH-DA staining based flow cytometry relative to control; type: functional
SK-OV-3 [8] = assay: Induction of ROS generation in human SKOV3 cells assessed as fold increase in ROS level at 10 uM incubated for 48 hrs by DCFH-DA staining based flow cytometry relative to control; type: functional
SK-OV-3 [9] = assay: Induction of autophagy in human SKOV3 cells transfected with GFP-LC3 assessed as increase in LC3 dot accumulation at 10 uM incubated for 48 hrs by TEM analysis; type: functional, cell-based; conditions: in the assay text read “fluorescence microscopy” for “TEM analysis”
Procedure, shortened: (§3)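 SK-OV-3 cells on glass coverslips infected with Ad-mCherry-GFP-LC3B for 24 h. Cells then treated at 10 µM for 48 h, fixed in 4% paraformaldehyde and examined by fluorescence microscopy.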

SK-OV-3 [10] = assay: Induction of autophagy in human SKOV3 cells assessed as increase in fluorescence intensity t 10 uM incubated for 48 hrs by immunofluorescence analysis; type: functional, cell-based; procedure, shortened: as §3
SK-OV-3 [11] = assay: Induction of autophagy in human SKOV3 cells assessed as LC3-II protein expression at 10 uM incubated for 48 hrs by western blot analysis; type: functional, cell-based
Procedure, shortened: (§4)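 SK-OV-3 cells in 6-well plates treated 48 h. Lysates separated by 8-15% SDS-PAGE and transferred to PVDF. Membranes blocked in 5% milk and probed overnight at 4 °C with LC3 or Beclin 1 antibodies. HRP secondary applied 1 h at room temperature; detection by ECL.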

SK-OV-3 [12] = assay: Induction of autophagy in human SKOV3 cells assessed as increase in Beclin-1 protein level at 10 uM incubated for 48 hrs by western blot analysis; type: functional, cell-based; procedure, shortened: as §4
SK-OV-3 [13] = assay: Antitumor activity against human SKOV3 cells xenografted in Balb/c nude mouse assessed as tumor growth inhibition at 50 mg/kg, po for 21 days and measured every third day; conditions: SK-OV-3, po, 504 h, read-out: INH
[14] = Toxicity in Balb/c nude mouse xenografted with human SKOV3 cells assessed as histological changes in liver at 25 to 50 mg/kg, po for 21 days by H and E staining based microscopic analysis; type: organism-based; conditions: in vivo, 504 h, dose 25-50 mg/kg, time 21 day
Procedure, shortened: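 SK-OV-3 xenografts in female BALB/c nude mice were dosed orally at 25 or 50 mg/kg in 0.5% CMC-Na for 21 days. Tumours were then snap-frozen in liquid nitrogen or fixed in 10% neutral-buffered formalin. Analysis used western blotting, H&E and immunohistochemistry on paraffin sections (Ki67, γ-H2AX).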

[15] = AUC (0 to infinity) in Sprague-Dawley rat at 2 mg/kg, iv by LC/MS/MS analysis; type: ADME, organism-based; parameters: route intravenous, time infinity, dose 2 mg/kg; conditions: in vivo
[16] = Volume of distribution at steady state in Sprague-Dawley rat at 2 mg/kg, iv by LC/MS/MS analysis; type: ADME, organism-based; conditions: in vivo, read-out: Vdss
Procedure, shortened: (§5)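 Male Sprague-Dawley rats, 4 per group, dosed once orally at 10 mg/kg or intravenously at 2 mg/kg. Blood taken from the saphenous vein for plasma. Drug levels measured by LC-MS-MS, with parameters derived by noncompartmental analysis.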

[17] = MRT in Sprague-Dawley rat at 10 mg/kg, po by LC/MS/MS analysis; type: ADME, organism-based; conditions: in vivo; procedure, shortened: as §5
[18] = Acute toxicity in SPF Kunming mouse assessed as mortality at 100 to 1000 mg/kg, po administered as single dose and measured upto 14 days post drug administration; type: organism-based; conditions: in vivo, 336 h, dose 100-1000 mg/kg, time <=14 day
[19] = Acute toxicity in SPF Kunming mouse assessed as abnormality at 100 to 1000 mg/kg, po administered as single dose and measured upto 14 days post drug administration; type: organism-based; conditions: in vivo, 336 h, dose 100-1000 mg/kg, time <=14 day
Procedure, shortened: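 Single oral dose groups at 0 (physiological saline blank, equal volume), 100, 500 and 1000 mg/kg. Mice housed with free access to water and food in stainless cages, 25 ± 1 °C, 12-h light/dark cycle. Survival, body weight and abnormalities recorded up to 14 days post-treatment.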

[20] = Subacute toxicity in SPF Kunming mouse assessed as change in body weight at 1000 mg/kg, po administered for 14 days and measured on day 14; type: organism-based; conditions: in vivo, 336 h, time 14 day
Procedure, shortened: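 Twenty SPF Kunming mice (18 - 22 g), half male and half female, randomised into 2 groups of 5 males + 5 females. Treated group dosed orally at 1000 mg/kg once daily for 14 days. Death, clinical signs and body weight monitored. After 14 days: isoflurane anaesthesia, decapitation, tissues collected for H&E histology.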

SK-OV-3 [21] = assay: animal or person; conditions: Mus musculus, SK-OV-3, po, 504 h, read-out: INH

T1 sequence (P09874 whole entry): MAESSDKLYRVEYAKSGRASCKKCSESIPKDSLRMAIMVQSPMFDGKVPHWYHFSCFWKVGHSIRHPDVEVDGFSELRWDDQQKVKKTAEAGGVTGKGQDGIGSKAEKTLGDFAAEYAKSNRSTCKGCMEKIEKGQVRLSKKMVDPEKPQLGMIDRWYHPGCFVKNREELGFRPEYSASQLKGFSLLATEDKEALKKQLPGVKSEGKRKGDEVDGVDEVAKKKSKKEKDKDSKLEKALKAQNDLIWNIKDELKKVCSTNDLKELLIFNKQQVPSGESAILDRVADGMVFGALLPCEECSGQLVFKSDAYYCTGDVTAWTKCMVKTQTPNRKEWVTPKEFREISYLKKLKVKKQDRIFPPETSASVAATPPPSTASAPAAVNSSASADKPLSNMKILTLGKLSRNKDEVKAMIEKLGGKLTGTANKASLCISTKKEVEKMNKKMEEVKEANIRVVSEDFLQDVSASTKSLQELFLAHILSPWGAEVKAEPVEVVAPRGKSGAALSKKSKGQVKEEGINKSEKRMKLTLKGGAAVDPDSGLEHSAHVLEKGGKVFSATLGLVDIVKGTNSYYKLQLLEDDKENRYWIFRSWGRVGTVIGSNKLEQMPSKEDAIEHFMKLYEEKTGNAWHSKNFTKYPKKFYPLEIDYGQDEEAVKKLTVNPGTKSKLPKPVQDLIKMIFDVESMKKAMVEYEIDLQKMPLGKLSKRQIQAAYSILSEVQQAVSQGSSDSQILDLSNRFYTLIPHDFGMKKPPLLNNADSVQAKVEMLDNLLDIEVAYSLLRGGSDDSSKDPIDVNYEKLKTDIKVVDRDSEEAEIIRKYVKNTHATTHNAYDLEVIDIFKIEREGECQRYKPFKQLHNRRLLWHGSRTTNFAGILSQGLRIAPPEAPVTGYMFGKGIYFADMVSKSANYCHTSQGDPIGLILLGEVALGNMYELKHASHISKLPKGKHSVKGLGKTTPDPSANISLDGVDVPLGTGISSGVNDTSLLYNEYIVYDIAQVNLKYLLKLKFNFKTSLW

## COc1cc(/C=N/NC(N)=S)c(Br)c(Br)c1OC
SK-OV-3 [1]
  IC50: 2390 nM
HepG2
  IC50: 4.6 µM
[2]
  inhibition: Active
[3]
  inhibition: Active
[4]
  inhibition: Active
SK-OV-3 [5]
  Activity: Active
SK-OV-3 [6]
  Activity: Active
SK-OV-3 [7]
  fold change (FC): 1.76
SK-OV-3 [8]
  fold change (FC): 3.04
SK-OV-3 [9]
  Activity: Active
SK-OV-3 [10]
  Activity: Active
SK-OV-3 [11]
  Activity: Active
SK-OV-3 [12]
  Activity: Active
SK-OV-3 [13]
  inhibition in vivo at 50 mg/kg: 58.7%
[14]
  Activity: Non-Toxic
[15]
  AUC: 886 nM·h
[16]
  Vd: 6.1 L/kg
[17]
  MRT: 3.76 h
[18]
  Activity: Non-Toxic
[19]
  Activity: Non-Toxic
[20]
  Activity: Non-Toxic
SK-OV-3 [21]
  inhibition in vivo at 25 mg/kg: 70%
